Results as given in ChEMBL document CHEMBL1158548, “Tetrahydrochromenoimidazoles as potassium-competitive acid blockers (P-CABs): structure-activity relationship of their antisecretory properties and their affinity toward the hERG channel” (J Med Chem, 2010).
Active and inactive are the calls of the source. No cut-off for these calls is given here.

Columns and labels:
[1] = system: Rattus norvegicus; test: Inhibition of pentagastrin-stimulated acid secretion in intraduodenally dosed perfused Sprague-Dawley rat Ghosh Schild model; assay type: functional; settings: intraduodenal
[2] = Partition coefficient, log D by HPLC; assay type: physicochemical; settings: octanol/water
Method in brief: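 logD by reversed-phase HPLC at 37 °C, calibrated with seven reference substances of known logD.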

[3] = target: hERG (KCNH2) (Homo sapiens, UniProt Q12809); test: Inhibition of human ERG expressed in CHO-K1 cells at 10 uM by whole-cell patch clamp technique; assay type: cell-based; settings: CHO-K1 cells that express human ERG
Method in brief: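 CHO-K1 cells stably transfected with hERG; whole-cell patch clamp recording of tail currents with test compound at 10 μM, three cells per compound; relative block of tail current amplitude given as arithmetic mean.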

[4] = Inhibition of H+/K+ ATPase in hog gastric mucosa by malachite green based competitive binding assay; assay type: tissue-based, Sus scrofa
Method in brief: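 Hog gastric mucosa H+/K+-ATPase, isolated enzyme; competitive binding assay run at pH 7.4; pIC50 reported as geometric mean of 4-5 measurements.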

[5] = system: Canis familiaris; test: Inhibition of pentagastrin-stimulated acid secretion in po dosed Beagle dog fistula model assessed as elevation of intragastric pH; assay type: functional, organism-based; settings: Canis lupus familiaris
Method in brief: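 Surgically prepared fistula dogs; pentagastrin infused subcutaneously from 1 h after start of pH-metry over 22.5 h; drug or vehicle given orally in capsules 2.5 h after start; intragastric pH recorded continuously for 24 h with combined glass electrode and ambulatory pH meter; duration of pH >5 read from curves.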

[6] = system: Gastric gland; test: Inhibition of acid secretion in New Zealand White rabbit intact gastric glands assessed as [14C]dimethylaminopyridine accumulation by radioactivity; assay type: functional, tissue-based; settings: Oryctolagus cuniculus
Method in brief: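 Gastric glands isolated intact from New Zealand rabbits; cellular activity read as reduced accumulation of the weak base 14C-dimethylaminopyridine; pIC50 given as geometric mean of 4-5 determinations.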

[7] = Dissociation constant, pKa at pH 2.0 to 11.0 by potentiometric cosolvent titration; assay type: physicochemical
[8] = system: Rattus norvegicus; test: Inhibition of pentagastrin-stimulated acid secretion in Sprague-Dawley rat Ghosh Schild model at 3 umol/kg, intraduodenally; assay type: functional; settings: intraduodenal
[9] = Octanol/aqueous KCl distribution coefficient, log D at pH 7.4 by potentiometric titration; assay type: physicochemical
Method in brief: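 Octanol/aqueous KCl distribution coefficient from potentiometric titrations across pH 2.0-11.0 at 25 °C.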

Chain of hERG (KCNH2) (Q12809 whole entry): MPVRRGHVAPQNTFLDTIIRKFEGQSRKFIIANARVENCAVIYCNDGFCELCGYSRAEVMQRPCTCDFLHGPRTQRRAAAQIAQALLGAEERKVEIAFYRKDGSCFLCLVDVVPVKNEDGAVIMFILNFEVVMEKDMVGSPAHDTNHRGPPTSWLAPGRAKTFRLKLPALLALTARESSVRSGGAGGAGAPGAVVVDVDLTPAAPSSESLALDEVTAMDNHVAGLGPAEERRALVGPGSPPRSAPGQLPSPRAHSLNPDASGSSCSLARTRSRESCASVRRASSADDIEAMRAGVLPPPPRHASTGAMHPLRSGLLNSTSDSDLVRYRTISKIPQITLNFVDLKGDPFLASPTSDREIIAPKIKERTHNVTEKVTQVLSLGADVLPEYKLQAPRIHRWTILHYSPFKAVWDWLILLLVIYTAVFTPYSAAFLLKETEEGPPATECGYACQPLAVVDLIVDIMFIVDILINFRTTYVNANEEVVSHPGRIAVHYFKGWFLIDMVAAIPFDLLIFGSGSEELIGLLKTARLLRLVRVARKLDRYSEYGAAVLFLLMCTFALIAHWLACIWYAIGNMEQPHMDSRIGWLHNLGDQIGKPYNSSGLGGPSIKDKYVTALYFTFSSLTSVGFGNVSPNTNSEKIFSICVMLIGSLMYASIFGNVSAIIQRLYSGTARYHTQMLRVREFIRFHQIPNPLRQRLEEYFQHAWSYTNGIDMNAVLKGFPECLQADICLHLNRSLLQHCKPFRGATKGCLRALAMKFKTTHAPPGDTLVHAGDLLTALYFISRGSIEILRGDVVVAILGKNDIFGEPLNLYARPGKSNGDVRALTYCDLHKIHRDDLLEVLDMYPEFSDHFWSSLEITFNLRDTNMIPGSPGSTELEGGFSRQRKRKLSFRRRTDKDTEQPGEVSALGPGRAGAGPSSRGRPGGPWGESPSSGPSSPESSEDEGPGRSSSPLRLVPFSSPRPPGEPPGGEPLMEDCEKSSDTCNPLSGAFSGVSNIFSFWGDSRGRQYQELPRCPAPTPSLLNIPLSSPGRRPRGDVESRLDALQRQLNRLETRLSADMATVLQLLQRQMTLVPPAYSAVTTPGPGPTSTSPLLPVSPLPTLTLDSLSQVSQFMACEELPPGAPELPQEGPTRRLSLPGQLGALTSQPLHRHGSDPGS

COC1CN(C(=O)c2cc3c(nc(C)n3C)c3c2CC[C@@H](c2ccccc2C)O3)C1
ED50 [1]: 0.3 µmol/kg
logD [2]: 2.9
inhibition at 10 µM [3]: 18%
pIC50 [4]: 5.2
Activity [5]: Active
IC50 [6]: 631 nM
pKa [7]: 5.66

Cc1ccccc1[C@@H]1CCc2c(C(=O)N3CCC3C(N)=O)cc3c(nc(C)n3C)c2O1 (some centres undefined)
inhibition in vivo at 3 µmol/kg [8]: 22%
ED50 [1]: 3 µmol/kg
logD [2]: 2.3
inhibition at 10 µM [3]: 7%
pIC50 [4]: 4.6

Cc1ccccc1[C@@H]1CCc2c(C(=O)N3CC(C)(O)C3)cc3c(nc(C)n3C)c2O1
inhibition in vivo at 3 µmol/kg [8]: 10%
ED50 [1]: 3 µmol/kg
logD [2]: 2.5
inhibition at 10 µM [3]: 1%
pIC50 [4]: 4.7
IC50 [6]: 79400 nM

Cc1nc2c3c(c(C(=O)N(C)C)cc2n1C)CC[C@@H](c1ccc(F)cc1)O3
ED50 [1]: 0.1 µmol/kg
logD [2]: 2.7
inhibition at 10 µM [3]: 28%
pIC50 [4]: 5.3
logD [9]: 2.36
IC50 [6]: 1000 nM
pKa ([7]; read-out: pKa): 5.65

Cc1ccccc1[C@@H]1CCc2c(C(=O)N(C)C)cc3c(nc(C4CC4)n3C)c2O1
ED50 [1]: 0.1 µmol/kg
logD [2]: 3.3
inhibition at 10 µM [3]: 6%
logD [9]: 2.84
Activity [5]: inactive
pKa ([7]; read-out: pKa): 5.28

Cc1nc2c3c(c(C(=O)N(C)C)cc2n1C)CC[C@@H](c1ccccc1F)O3
ED50 [1]: 0.5 µmol/kg
logD [2]: 2.7
inhibition at 10 µM [3]: 9%
pIC50 [4]: 4.9
logD [9]: 2.41
IC50 [6]: 1580 nM
pKa ([7]; read-out: pKa): 5.55

Cc1nc2c3c(c(C(=O)N(C)C)cc2n1C)CC[C@@H](c1ccccc1C1CC1)O3
ED50 [1]: 1.5 µmol/kg
logD [2]: 3.1
inhibition at 10 µM [3]: 18%
pIC50 [4]: 4.8
logD [9]: 3.18
IC50 [6]: 3160 nM
pKa ([7]; read-out: pKa): 5.63

Cc1ccccc1[C@@H]1CCc2c(C(=O)N3CC(C(=O)N(C)C)C3)cc3c(nc(C)n3C)c2O1
inhibition in vivo at 3 µmol/kg [8]: 36%
ED50 [1]: 3 µmol/kg
logD [2]: 2.5
inhibition at 10 µM [3]: 6%
pIC50 [4]: 4.9
IC50 [6]: 79400 nM

Cc1nc2c3c(c(C(=O)N(C)C)cc2n1C)CC[C@@H](c1ccc(Cl)cc1Cl)O3
ED50 [1]: 0.3 µmol/kg
logD [2]: 3.3
inhibition at 10 µM [3]: 59%
pIC50 [4]: 6
logD [9]: 3.66
IC50 [6]: 398 nM
pKa ([7]; read-out: pKa): 5.36

CCc1ccccc1[C@@H]1CCc2c(C(=O)N(C)C)cc3c(nc(C)n3C)c2O1
ED50 [1]: 0.5 µmol/kg
logD [2]: 3
inhibition at 10 µM [3]: 11%
pIC50 [4]: 5.4
Activity [5]: inactive
IC50 [6]: 1260 nM

Cc1sccc1[C@@H]1CCc2c(C(=O)N(C)C)cc3c(nc(C)n3C)c2O1
ED50 [1]: 0.3 µmol/kg
logD [2]: 2.7
inhibition at 10 µM [3]: 18%
pIC50 [4]: 6.3
logD [9]: 2.32
IC50 [6]: 1000 nM
pKa ([7]; read-out: pKa): 5.66

COCc1ccccc1[C@@H]1CCc2c(C(=O)N(C)C)cc3c(nc(C)n3C)c2O1
ED50 [1]: 1.6 µmol/kg
logD [2]: 2.6
inhibition at 10 µM [3]: 7%
pIC50 [4]: 4.7
logD [9]: 1.9
IC50 [6]: 15800 nM
pKa ([7]; read-out: pKa): 5.61

Cc1cc(Cl)ccc1[C@@H]1CCc2c(C(=O)N3CCC3)cc3c(nc(C)n3C)c2O1
ED50 [1]: 0.15 µmol/kg
logD [2]: 3.2
inhibition at 10 µM [3]: 48%
pIC50 [4]: 5.2
logD [9]: 3.43
IC50 [6]: 398 nM
pKa ([7]; read-out: pKa): 5.49

COC1CN(C(=O)c2cc3c(nc(C)n3C)c3c2CC[C@@H](c2ccc(Cl)cc2C)O3)C1
ED50 [1]: 0.4 µmol/kg
logD [2]: 3.2
inhibition at 10 µM [3]: 95%
pIC50 [4]: 5.4
logD [9]: 3.42
IC50 [6]: 501 nM
pKa ([7]; read-out: pKa): 5.48

CC(=O)CNC(=O)c1cc2c(nc(C)n2C)c2c1CC[C@@H](c1ccccc1C)O2
ED50 [1]: 0.3 µmol/kg
logD [2]: 2.8
inhibition at 10 µM [3]: 63%
pIC50 [4]: 4.6
Activity [5]: inactive
IC50 [6]: 1000 nM
pKa [7]: 5.62
